Data on five compounds can be found in article PMC4703501 (Leukemia, 2015).

One assay deals with HeLa cells. The assay can be described thus: TNF-α induced p65 NF-kB phosphorylation western blot. Type of assay: cell-based, human. The following applies: 5ng/ml TNF-α for 5 min after treatment. The essentials: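 Positive-control system: HeLa cells were pretreated with test compound, then stimulated with 5ng/ml TNF-α for 5 min. Phospho-p65 NF-kB was assessed by western blot of whole-cell extracts.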
(A western blot detects proteins with antibodies after separation by electrophoresis.)

Assay [1] deals with Granta 519 and Z138 cell lines. The assay can be described thus: MAP kinase pathway. The following applies: 24 hrs. Type of assay: cell-based, human.
Assay [2] concerns mantle cell lymphoma. The following applies: Phase I trial, patients with refractory disease; cited from earlier work.
The next assay deals with PI3K-δ (Homo sapiens, UniProt O00329). Nature of the assay: in vitro kinase assay, recombinant protein. In kind it is biochemical. The essentials:
(§1)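 Recombinant kinases were incubated with the indicated concentrations of test compound in in vitro kinase assays. Activity values were plotted against log drug concentration. IC50 came from sigmoidal non-linear regression with variable slope.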

The test system of assay [3] is Granta 519 and Z138C cells. Nature of the assay: apoptosis markers. Type of assay: cell-based, human. In a few lines:
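Granta 519 and Z138C cells were treated with test compound, then lysed in NP-40 buffer. Western blots on nitrocellulose assessed full-length caspases 3, 7 and 9 and PARP cleavage as apoptosis markers.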

Assay [4] deals with Granta 519 and Z138C cells. Nature of the assay: CDK4/CYCLIN D/Rb pathway western blot. Type of assay: cell-based, human. The following applies: 24 hours. The essentials:
(§2)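 Granta 519 and Z138C cells (RPMI or DMEM, 10% FBS, pen-strep, 37°C, 5% CO₂) received vehicle or increasing concentrations of test compound for 24 hours. Whole-cell extracts were made in NP-40 lysis buffer (Tris pH 7.4, NaF, Na₃VO₄), run on SDS-PAGE and blotted to nitrocellulose. Detection used infrared imaging, GAPDH was the loading control, and 4 independent experiments were done.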

The test system of the next assay is Z138C cells. The assay can be described thus: cell cycle distribution, propidium iodide flow cytometry. Type of assay: cell-based, human. The following applies: 24 hours. In a few lines:
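Z138C cells were treated with DMSO or increasing concentrations of test compound for 24 hours. They were then ethanol-fixed, PBS-washed and stained with RNase plus propidium iodide at 37°C for 20 min. DNA content was measured by flow cytometry to assign cell-cycle phases.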
(A flow cytometer gives signals particle by particle.)

In assay [5] the test system is Granta 519 and Z138C cells. Nature of the assay: PI3K/AKT/mTOR pathway western blot. Type of assay: cell-based, human. The following applies: 24 hours. In a few lines: as §2
Assay [6] has as its system exponentially growing Z138 cells. Nature of the assay: p65. In kind it is cell-based, human. The following applies: 24 hrs. The essentials:
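Exponentially growing Z138 cells were exposed to test compound. Whole-cell extracts were probed by western blot for p65 (NF-kB) phosphorylation.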

The next assay addresses ARK5 (Homo sapiens, UniProt O60285). Nature of the assay: in vitro kinase assay, recombinant protein. Type of assay: biochemical. The essentials: as §1
The test system of assay [7] is mantle cell lymphoma. The following applies: refractory or relapsed MCL patients; cited from earlier work.

Chain of PI3K-δ (O00329 whole entry): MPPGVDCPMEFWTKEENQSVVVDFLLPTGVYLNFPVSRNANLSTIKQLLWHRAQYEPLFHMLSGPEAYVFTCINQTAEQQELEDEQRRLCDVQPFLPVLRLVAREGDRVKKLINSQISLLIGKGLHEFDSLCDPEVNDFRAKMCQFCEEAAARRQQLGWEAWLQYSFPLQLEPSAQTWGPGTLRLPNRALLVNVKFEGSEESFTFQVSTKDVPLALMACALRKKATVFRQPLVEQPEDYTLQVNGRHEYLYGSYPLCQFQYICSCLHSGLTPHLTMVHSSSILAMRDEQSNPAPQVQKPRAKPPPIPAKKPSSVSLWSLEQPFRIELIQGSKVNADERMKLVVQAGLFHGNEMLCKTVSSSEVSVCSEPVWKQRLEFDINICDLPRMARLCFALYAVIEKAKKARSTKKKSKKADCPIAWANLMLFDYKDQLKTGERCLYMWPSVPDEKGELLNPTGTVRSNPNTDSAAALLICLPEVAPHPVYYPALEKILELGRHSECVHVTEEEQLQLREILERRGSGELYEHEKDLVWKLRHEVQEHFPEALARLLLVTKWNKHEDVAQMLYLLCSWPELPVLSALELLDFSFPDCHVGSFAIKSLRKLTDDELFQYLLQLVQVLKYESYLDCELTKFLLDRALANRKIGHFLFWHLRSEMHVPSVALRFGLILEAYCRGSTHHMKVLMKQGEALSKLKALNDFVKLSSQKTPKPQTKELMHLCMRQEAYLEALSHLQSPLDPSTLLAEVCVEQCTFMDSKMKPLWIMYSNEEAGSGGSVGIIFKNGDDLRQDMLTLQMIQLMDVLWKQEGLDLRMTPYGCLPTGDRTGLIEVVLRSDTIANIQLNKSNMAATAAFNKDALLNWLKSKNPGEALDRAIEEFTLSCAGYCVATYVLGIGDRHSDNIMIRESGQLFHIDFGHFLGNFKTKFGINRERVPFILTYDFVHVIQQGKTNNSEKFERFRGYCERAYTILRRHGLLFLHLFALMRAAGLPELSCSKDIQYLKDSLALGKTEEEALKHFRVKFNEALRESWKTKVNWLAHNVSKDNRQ
Chain of PI3K-δ (P27986 whole entry partner): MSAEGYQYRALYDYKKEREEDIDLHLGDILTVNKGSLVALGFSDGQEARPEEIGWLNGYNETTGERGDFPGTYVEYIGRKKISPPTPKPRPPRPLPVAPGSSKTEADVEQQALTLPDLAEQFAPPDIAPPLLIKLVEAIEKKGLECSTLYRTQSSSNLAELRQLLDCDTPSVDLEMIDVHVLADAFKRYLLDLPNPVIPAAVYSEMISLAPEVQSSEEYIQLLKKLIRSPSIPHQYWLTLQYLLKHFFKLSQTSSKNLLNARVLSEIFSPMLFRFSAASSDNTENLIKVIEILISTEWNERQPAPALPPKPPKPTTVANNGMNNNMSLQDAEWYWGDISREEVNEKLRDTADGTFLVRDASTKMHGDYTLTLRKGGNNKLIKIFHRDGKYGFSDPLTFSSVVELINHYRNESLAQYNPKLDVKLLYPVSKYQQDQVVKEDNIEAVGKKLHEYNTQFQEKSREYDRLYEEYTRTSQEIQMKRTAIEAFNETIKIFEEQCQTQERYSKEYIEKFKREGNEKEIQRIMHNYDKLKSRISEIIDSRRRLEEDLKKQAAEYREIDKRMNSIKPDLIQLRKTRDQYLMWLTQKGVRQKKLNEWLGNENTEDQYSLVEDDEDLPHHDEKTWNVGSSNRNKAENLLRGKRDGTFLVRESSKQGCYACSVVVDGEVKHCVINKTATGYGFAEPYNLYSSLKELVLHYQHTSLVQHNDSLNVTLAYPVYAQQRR
Chain of ARK5 (O60285 whole entry): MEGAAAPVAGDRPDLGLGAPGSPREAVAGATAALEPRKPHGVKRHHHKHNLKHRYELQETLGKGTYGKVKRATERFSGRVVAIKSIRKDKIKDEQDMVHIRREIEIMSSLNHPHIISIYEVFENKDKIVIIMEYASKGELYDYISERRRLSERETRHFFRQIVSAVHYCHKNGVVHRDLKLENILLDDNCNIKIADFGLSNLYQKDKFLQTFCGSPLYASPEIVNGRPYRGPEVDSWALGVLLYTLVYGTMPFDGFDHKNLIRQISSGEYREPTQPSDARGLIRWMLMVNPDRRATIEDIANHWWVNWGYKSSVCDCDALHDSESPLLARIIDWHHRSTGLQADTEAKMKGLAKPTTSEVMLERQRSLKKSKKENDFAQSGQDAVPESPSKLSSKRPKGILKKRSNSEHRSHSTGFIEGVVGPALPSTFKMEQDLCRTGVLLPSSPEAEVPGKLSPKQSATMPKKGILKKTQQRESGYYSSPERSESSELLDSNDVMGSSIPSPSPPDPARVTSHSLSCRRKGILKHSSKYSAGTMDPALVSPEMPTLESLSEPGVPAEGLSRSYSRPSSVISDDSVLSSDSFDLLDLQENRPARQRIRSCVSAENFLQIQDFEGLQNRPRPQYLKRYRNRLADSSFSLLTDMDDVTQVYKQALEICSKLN

`Nc1ccc2ncnc(NCCc3ccc(Oc4ccccc4)cc3)c2c1` [QNZ]: in the assay with HeLa cells, the “phosphorylation status of p65” value is reported as “strong inhibition”.
As to `N#CC(=C(/N)Sc1ccccc1N)/C(C#N)=C(/N)Sc1ccccc1N` [U0126], the “phosphorylation status of MEK or ERK kinases” value in [1] was “potently inhibited”.
On to `CC[C@H](Nc1ncnc2[nH]cnc12)c1nc2cccc(F)c2c(=O)n1-c1ccccc1` [idelalisib], for which, in the assay with mantle cell lymphoma [2], the “efficacy as a single agent” value is “modestly effective”.
For `CC(=O)c1c(C)c2cnc(Nc3ccc(N4CCNCC4)cn3)nc2n(C2CCCC2)c1=O` [PD0332991, reference compound], the IC50 (usually the concentration at which inhibition is half-maximal) at PI3K-δ is greater than 10 µM. The “inhibitory activity against PI3K-δ” value at PI3K-δ (in vitro kinase assay) is “failed to show any inhibitory activity”. Further, in assay [3] (72–96 hrs incubation, data not shown), the “PARP cleavage at lower concentrations” value is listed as “did not show any PARP cleavage”. In addition, the “evidence of apoptosis (PARP cleavage, caspases)” value in assay [3] (24 hrs, increasing concentrations) is reported as “no evidence of apoptosis”. Further, the “phosphorylation status of p65” value with HeLa cells is “little or no effect”. Also, in [4], the “levels of CDK4 and CDK2” value is listed as “unaffected”; the p21 levels result is recorded as “not readily seen”. Further, in [4] (increasing concentrations), the “phosphorylation of pRb and p130” value was “inhibited the phosphorylation of pRb and p130”. For the same compound, the “accumulation of cells in the sub-G1 phase” value in the assay on Z138C cells (for ON123300 at higher concentrations) is “little or no accumulation of cells in the sub-G1 phase”. Also, in the assay with Z138C cells (increasing concentrations), the “accumulation of cells in the G1 phase” value was “rapid accumulation of the cells in the G1 phase”. Besides, in [5], the “phosphorylation status of AKT, mTOR, 4EBP1 and S6 ribosomal protein (S6RB)” value is on record as “no discernable change”. Moreover, the “phosphorylation status of p65 (NF-kB)” value in assay [6] is “no change”. Also, on ARK5, the IC50 is greater than 5 µM. Besides, in assay [1], the “phosphorylation status of MEK or ERK kinases” value is “neither ON123300 nor PD0332991 has any effect”.
For `C=CC(=O)N1CCC[C@@H](n2nc(-c3ccc(Oc4ccccc4)cc3)c3c(N)ncnc32)C1` [Ibrutinib], the “patients with complete remission” value in the assay on mantle cell lymphoma [7] is “approximately 21%”.
